The results in this text go back to ChEMBL document CHEMBL1147854, “Synthesis and biological properties of 4-(3H)-quinazolone derivatives” (2007).

Each structure is given as a SMILES string. Active and inactive are the calls of the source. The rule behind the calls is not given here. Some results are limits rather than exact numbers.

Assay [1] concerns Aspergillus flavus. The assay is described as follows: Antifungal activity against Aspergillus flavus at 100 ug/ml by agar plate method. It counts as functional. In outline:
(§1)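 1 ml of test compound in DMSO (diluted to required level, filtered if turbid) mixed into 20–25 ml molten potato dextrose agar. After setting, plates were inoculated with fungal isolate and kept at 27 °C for seven days. Percent inhibition of fungal zone then recorded. Amphotericin control (7.5 mg/ml).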

Assay [2] has as its system Pseudomonas aeruginosa. Description: Antibacterial activity against Pseudomonas aeruginosa at 10 ug/ml after 24 hrs by disk diffusion method. It counts as functional. The following applies: read-out: IZ. In outline: (§2)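 Disk diffusion on filter-paper discs impregnated with DMSO solutions of test compound; filtered if turbid. Inhibition zones around dried discs measured after 24 h. Triplicate samples. Tetracycline control (20 mg/ml).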
For orientation: Agar diffusion results depend on both activity and mobility in agar.

In assay [3] the test system is Aspergillus flavus. The assay is described as follows: Antifungal activity against Aspergillus flavus at 20 ug/ml by agar plate method. The format is functional. A digest of the protocol:
as §1

In assay [4] the test system is MCF7. The assay is described as follows: Cytotoxicity against human MCF7 cells by MTT assay. The format is functional, cell-based. In outline: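 MCF-7 cells were kept at 37 °C, 5% CO2 in MEM with 10% FBS, then moved for four days to phenol red-free DMEM with 10% charcoal-stripped serum before testing. Cells were seeded at 1 × 10^4/well and exposed to compounds for 24, 48 and 72 h. MTT was added for 5 h at 37 °C, followed by DMSO solubilisation. Doxorubicin standard.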

The test system of assay [5] is Staphylococcus aureus. Description: Antibacterial activity against Staphylococcus aureus at 10 ug/ml after 24 hrs by disk diffusion method. The format is functional. The following applies: read-out: IZ. In outline: as §2
Assay [6] deals with Aspergillus niger. The assay is described as follows: Antifungal activity against Aspergillus niger at 100 ug/ml by agar plate method. The format is functional. A digest of the protocol: as §1
Assay [7] relates to Aspergillus niger. The assay is described as follows: Antifungal activity against Aspergillus niger at 50 ug/ml by agar plate method. It counts as functional. A digest of the protocol:
as §1

Assay [8] deals with Aspergillus flavus. The assay is described as follows: Antifungal activity against Aspergillus flavus at 10 ug/ml by agar plate method. It counts as functional. In outline:
as §1

In assay [9] the test system is Aspergillus flavus. Description: Antifungal activity against Aspergillus flavus at 50 ug/ml by agar plate method. The format is functional. A digest of the protocol: as §1
Assay [10] concerns Aspergillus niger. The assay is described as follows: Antifungal activity against Aspergillus niger at 10 ug/ml by agar plate method. It counts as functional. In outline: as §1
Assay [11] concerns Aspergillus niger. Description: Antifungal activity against Aspergillus niger at 20 ug/ml by agar plate method. The format is functional. A digest of the protocol: as §1
Assay [12] relates to Klebsiella pneumoniae. The assay is described as follows: Antibacterial activity against Klebsiella pneumoniae at 10 ug/ml after 24 hrs by disk diffusion method. The format is functional. The following applies: read-out: IZ. A digest of the protocol:
as §2

A word on the inhibition: it is the drop in the measured response relative to a control, in per cent. Higher therefore signals a strong effect. Turning to `O=C1c2ccccc2C(=O)N1Cc1nc2ccccc2c(=O)n1Nc1nc(-c2ccccc2)nc2ccccc12`, the inhibition at 100 µg/mL in assay [1] was 96.7%; in assay [6], 85%. In addition, the zone of inhibition at 10 µg/mL in assay [2] is above 14 mm; in assay [5], 6 mm; in [12] it was above 14 mm. Besides, the inhibition at 20 µg/mL in [3] is 86.7%; in [11], 70%. For the same compound, the outcome in assay [4] was inactive. For the same compound, the inhibition at 50 µg/mL in assay [7] is 75%; in assay [9] it was 86.7%. Besides, the inhibition at 10 µg/mL worked out at 83.3% in assay [8] and 25% in assay [10].
Take `O=c1c2ccccc2nc(-c2ccccc2)n1Nc1nc(-c2ccccc2)nc2ccccc12`: the inhibition at 100 µg/mL in assay [1] worked out at 96.7%; in [6] it was 75%. Besides, the zone of inhibition at 10 µg/mL in [2] was 10 mm; in assay [5] it was 6 mm; in assay [12] it was above 14 mm. For the same compound, the inhibition at 20 µg/mL in assay [3] was determined as 83.3%; in assay [11], 40%. Besides, the outcome in [4] was inactive. Further, the inhibition at 50 µg/mL in [7] came to 60%; in assay [9], 93.3%. Also, the inhibition at 10 µg/mL is 76.7% in assay [8] and 30% in assay [10].
Regarding `O=C(NCc1nc2ccccc2c(=O)n1Nc1nc(-c2ccccc2)nc2ccccc12)c1ccccc1`, the inhibition at 100 µg/mL in [1] amounted to 86.7%; in [6], 90%. In addition, the zone of inhibition at 10 µg/mL in assay [2], in [5] and in assay [12] was 10 mm in each case. Besides, the results for the inhibition at 20 µg/mL in [3] and in [11] were 66.6% and 60%, respectively. Further, the result in assay [4] was Active. For the same compound, the inhibition at 50 µg/mL in assay [7] stood at 75%; in [9] it was 76.7%. Moreover, the inhibition at 10 µg/mL in [8] came to 60%; in assay [10], 50%.
In the case of `O=c1c2ccccc2nc(/C=C\c2ccccc2)n1Nc1nc(-c2ccccc2)nc2ccccc12`, the inhibition at 100 µg/mL in assay [1] was 96.7%; in [6] it was 95%. Also, the values for the zone of inhibition at 10 µg/mL in assay [2], in assay [5] and in [12] were 10 mm, above 14 mm and 6 mm, respectively. For the same compound, the inhibition at 20 µg/mL in [3] was 80%; in assay [11] it was 70%. The result in assay [4] was Active. In addition, the results for the inhibition at 50 µg/mL in assay [7] and in [9] were 90% and 86.7%, respectively. Besides, the inhibition at 10 µg/mL in [8] came to 53.3%; in assay [10], 60%.
